Published values of several laboratories.
Protocols differ between the studies behind these lines.
Read-out: cell growth or viability

N#Cc1ccc(-c2cc(COc3cc(C(F)(F)F)nc4ccccc34)on2)cc1 — IC50 (Z-138; MTS; 72 h): 36.7 µM
CC(C)c1cccc(C(C)C)c1N=C1C(=O)Nc2ccccc21 — IC50 (B16; MTT; 48 h): 6.88 µM
O=c1cc(OCc2cc(-c3ccc(Cl)cc3Cl)no2)c2ccccc2o1 — IC50 (Z-138; MTS; 72 h): > 100 µM
Cc1nn(-c2ccc(S(=O)(=O)N3CCN(C)CC3)cc2)c2nn3nnnc3nc12 — IC50 (DLD-1; MTT): 0.08 µM
O=C(CSc1nc2ccccc2s1)N/N=C/c1ccc(OCC(=O)Nc2ccc([N+](=O)[O-])cc2)cc1 — IC50 (Z-138; MTS; 72 h): 3.75 µM
O=c1cc(OCc2cc(-c3ccc(C(F)(F)F)cc3)no2)c2ccccc2o1 — IC50 (Z-138; MTS; 72 h): > 100 µM
O=C1Nc2ccccc2C1=Nc1ccccc1I — IC50 (B16; MTT; 48 h): 7.38 µM
Clc1ccc(-c2cc(CNc3cccc4cccnc34)on2)c(Cl)c1 — IC50 (Z-138; MTS; 72 h): 27.9 µM
COc1cc([C@@H]2c3cc4c(cc3[C@@H](O[C@@H]3O[C@@H]5CO[C@@H](C)O[C@H]5[C@H](O)[C@H]3O)[C@H]3COC(=O)[C@H]23)OCO4)cc(OC)c1O — IC50 (Z-138; MTS; 72 h): 0.08 µM
CONC(=O)c1cccc2c1cc(C)n2-c1nc2c(c(NCc3ccccc3)n1)CCCN2 — IC50 (ARP-1; 72 h): 2.1 µM
COc1cccc2c1C(=O)c1c(O)c3c(c(O)c1C2=O)C[C@@](O)(C(=O)CO)C[C@@H]3O[C@H]1C[C@H](N)[C@H](O)[C@H](C)O1 — IC50 (BXPC-3; 96 h): 0.124 µM
c1ccc(-c2cc(CNc3cccc4cccnc34)on2)nc1 — IC50 (Z-138; MTS; 72 h): 28.2 µM
CC(C)c1cccc(C(C)C)c1N=C1C(=O)N(Cc2ccc(Br)cc2)c2ccccc21 — IC50 (B16; MTT; 48 h): 34.2 µM
c1ccc(-c2cc(CNc3cccc4cccnc34)on2)cc1 — IC50 (Z-138; MTS; 72 h): 35.3 µM
COc1cc(N=C2C(=O)N(Cc3ccccc3)c3ccccc32)cc(OC)c1 — IC50 (B16; MTT; 48 h): 0.57 µM
Cc1cc2c(C(N)=O)cccc2n1-c1nc2c(c(NCc3ccccc3)n1)CCCN2 — IC50 (BXPC-3; 72 h): 0.8 µM
CCc1ccc(N=C2C(=O)Nc3ccccc32)cc1 — IC50 (B16; MTT; 48 h): 37.3 µM
O=C(CSc1nc2ccccc2s1)N/N=C/c1ccc(OCC(=O)Nc2cccc(Br)c2)cc1 — IC50 (Z-138; MTS; 72 h): > 100 µM
Cc1cccc(N=C2C(=O)N(Cc3cccc(Cl)c3)c3ccccc32)c1 — IC50 (B16; MTT; 48 h): 6.71 µM
Cc1cc2c(C(=O)O)cccc2n1-c1nc2c(c(NCc3ccccc3)n1)CCCN2 — IC50 (BXPC-3; 72 h): 0.7 µM
